The test system of data set [1] is Mus musculus. The data set can be described thus: Inhibition of thioglycolate-induced macrophage influx into peritoneal cavity in mouse at 20 to 80 mg/kg, po BID. The format is functional, organism-based. The following applies: TDE = time-dependent effect. The gist of the method:
(§1)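 Female C3H/HEN mice (22-26 g) were dosed orally with compound suspended in 0.5% hydroxypropylmethylcellulose/0.1% Tween 80 (0.2 ml per mouse). Thioglycolate (1.5 ml) was injected i.p. on day 0. On day 4, the peritoneum was lavaged with 5 ml cold PBS containing 40 units/ml heparin, and cells were counted by hemocytometer in 0.1% crystal violet. Data are mean ± SEM; Dunnett's test.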

Data set [2] concerns Peritoneal macrophage cell. As to the kind of experiment: Effect on LPS-induced IL-6 production in mouse intraperitoneal macrophages pretreated with CSF-1 at 0.03906 to 20 uM compound incubated for 30 mins before LPS stimulation measured after 20 hrs by ELISA. The format is functional, cell-based. In general terms: In an ELISA, binding on a coated surface is turned into a signal by an enzyme label.

Data set [3] relates to Monocyte. The data set can be described thus: Inhibition of GMCSF-stimulated growth of freshly isolated human monocytes at 1 uM preincubated for 30 mins before inducer addition measured after 5 days by WST-1 method. Format: functional. The following applies: read-out: GI. On the technique in general: Tetrazolium assays rely on reduction of a dye to a coloured formazan, in cell work by metabolically active cells.

For data set [4], the system named is Monocyte. As to the kind of experiment: Effect on LPS-induced PGE2 production in human monocytes at 0.03906 to 20 uM preincubated for 30 mins before LPS stimulation measured after 20 hrs by ELISA. Format: functional, cell-based.
The subject of data set [5] is Osteoclast. As to the kind of experiment: Inhibition of human osteoclast attachment to plastic surface assessed cells per cm2 of plastic at 3 uM after 3 days by immunocytochemistry (reference value: 9723 +/- 1380 cells/cm2 of plastic). The format is functional. The procedure, abridged: (§2)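 Human PBMCs from a healthy volunteer (5 × 10^5 cells in MEM/10% FCS) were seeded on plastic coverslips with RANKL and CSF-1 (30 ng/ml each) for 10 days, with medium changed every 3 days. Compound was added on day 10 (0.1% DMSO final). On day 13, total cells on the coverslips were counted by immunocytochemistry. Data are mean ± SEM.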

In data set [6] the test system is Monocyte. As to the kind of experiment: Effect on LPS-induced TNF production in human monocytes at 0.03906 to 20 uM preincubated for 30 mins before LPS stimulation measured after 20 hrs by ELISA. Format: functional, cell-based.
Data set [7] concerns Osteoclast. As to the kind of experiment: Inhibition of human osteoclast attachment to plastic surface assessed cells per cm2 of plastic at 10 uM after 3 days by immunocytochemistry (reference value: 9723 +/- 1380 cells/cm2 of plastic). The format is functional. The gist of the method:
as §2

Data set [8] relates to HFF. As to the kind of experiment: Growth inhibition of serum-stimulated HFF after 3 days by spectrophotometry. Format: cell-based. The following applies: Homo sapiens, 72 h. The procedure, abridged: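 Cells cultured so that added serum or growth factor gave linear growth. Compound tested as a 10- to 12-point dose-response with a top concentration of 20 μM.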
For data set [9], the system named is Osteoclast. As to the kind of experiment: Inhibition of human osteoclast degradation of bone assessed as reduction in actin ring formation per cm2 of bone at 3 uM after 3 days by immunocytochemistry (reference value: 1546 +/- 232 /cm2 of bone). Format: functional.
Data set [10] can be described thus: Cmax in mouse at 20 mg/kg, po. The following applies: in vivo. Format: ADME, organism-based. On the set-up: dose 20 mg/kg, route oral. The gist of the method:
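Female mice given single oral doses (20 or 80 mg/kg) in 0.5% HPMC/0.1% Tween 80. Three mice killed with CO2 per time point; plasma extracted with isopropyl alcohol/acetonitrile, then vortexed, sonicated and centrifuged. Quantified by LC/MS (APCI positive mode, multiple-reaction monitoring) against a standard curve prepared in plasma.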

The target in data set [11] is T1, Protein kinase C zeta type (Homo sapiens, UniProt Q05513).
T1 sequence (Q05513 whole entry): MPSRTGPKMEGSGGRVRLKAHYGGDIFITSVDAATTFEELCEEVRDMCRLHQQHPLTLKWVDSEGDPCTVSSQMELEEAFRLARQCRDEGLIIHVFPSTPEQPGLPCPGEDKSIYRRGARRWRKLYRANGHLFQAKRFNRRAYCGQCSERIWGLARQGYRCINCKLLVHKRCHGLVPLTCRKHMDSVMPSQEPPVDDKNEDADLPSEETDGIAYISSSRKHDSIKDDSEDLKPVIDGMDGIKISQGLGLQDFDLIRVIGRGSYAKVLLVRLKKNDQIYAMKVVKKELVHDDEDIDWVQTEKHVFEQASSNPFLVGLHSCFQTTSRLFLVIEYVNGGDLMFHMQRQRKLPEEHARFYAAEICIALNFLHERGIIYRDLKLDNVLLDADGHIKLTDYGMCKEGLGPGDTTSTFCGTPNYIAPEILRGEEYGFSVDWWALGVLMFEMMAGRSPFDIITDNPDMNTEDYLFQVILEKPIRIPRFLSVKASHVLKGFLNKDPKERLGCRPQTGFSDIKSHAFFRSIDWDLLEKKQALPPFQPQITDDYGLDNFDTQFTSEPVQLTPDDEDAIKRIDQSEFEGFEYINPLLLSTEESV
The data set can be described thus: Inhibition of human His-tagged PKCz using biotin-(amino hexanoic acid)-FKLKRKGSFKKFA-CONH2 as substrate after 40 mins by scintillation proximity assay. The gist of the method:
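Catalytic domains of the human kinases were expressed, isolated and assayed with ATP and the appropriate substrate. Compound was tested as a 10- to 12-point dose-response up to a maximal 20 μM.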
(In general: In a scintillation proximity assay essentially only radioactivity close to the scintillant gives light.)

The test system of data set [12] is Mus musculus. The data set can be described thus: Inhibition of thioglycolate-induced macrophage influx into peritoneal cavity in mouse at 20 mg/kg, po BID starting 1 hr before thioglycolate challenge for 4 days. The format is functional. The gist of the method:
as §1

The species named for data set [13] is Rattus norvegicus. The data set can be described thus: Inhibition of PTH-induced Wistar rat calvarial bone degradation assessed as reduction in DPPD level in media at 1 to 100 uM after 48 hrs. The format is functional. The gist of the method: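 Rat calvaria incubated with PTH plus compound for two consecutive 48-h periods. Medium from the second period assayed for deoxypyridinoline crosslinks (DPPD).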

In data set [14] the test system is Mus musculus. The data set can be described thus: Inhibition of LPS-stimulated IL-6 production in mouse at 40 mg/kg, po administered 0.5 hr before LPS challenge measured […] after LPS challenge. Format: functional.
Data set [15] concerns Mus musculus. As to the kind of experiment: Inhibition of thioglycolate-induced macrophage influx into peritoneal cavity in mouse at 80 mg/kg, po BID administered 7 days before and 4 days after thioglycolate challenge. The format is functional. The procedure, abridged:
as §1

Data set [16] deals with Mus musculus. The data set can be described thus: Inhibition of LPS-stimulated IL-6 production in mouse at 40 mg/kg, po administered 4.5 hr before LPS challenge measured […] after LPS challenge. Format: functional.
For data set [17], the system named is Osteoclast. The data set can be described thus: Inhibition of human osteoclast degradation of bone assessed as bone slice resorbed at 10 uM after 3 days by immunocytochemistry (reference value: 26.6 +/- 4.7 %). The following applies: 72 h. Format: functional.
In data set [18] the test system is NFS-60. The data set can be described thus: Growth inhibition of CSF1-stimulated mouse M-NFS-60 cells at 0.7 uM after 3 days by spectrophotometry. Format: functional.
The species entered for data set [19] is Rattus norvegicus. The data set can be described thus: Inhibition of PTH-induced Wistar rat fetal long bone degradation assessed as labeled 45Ca release in to media at 1 to 10 uM after 48 hrs by liquid scintillation spectrometry. Format: functional. The procedure, abridged: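 Fetal rat long bones preloaded with 45CaCl2 and incubated for 24 h. PTH and compound then added; release of labelled calcium into the medium measured 48 h later.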

The test system of data set [20] is Osteoclast. The data set can be described thus: Inhibition of human osteoclast degradation of bone assessed as bone slice resorbed at 1 uM after 3 days by immunocytochemistry (reference value: 26.6 +/- 4.7 %). The format is functional. The following applies: 72 h.

The source made the active and inactive calls. No cut-off for these calls is given here. Some results are limits rather than exact numbers.

Broadly, the IC50 is the concentration needed to halve the response being measured. Read a low IC50 as higher potency. For orientation: Cmax means the peak of the concentration-time curve. As usually defined, the inhibition in vivo is the change of the read-out against control, counted positive when it falls. Turning to `COc1ccc(COc2ccc(Cc3cnc(N)nc3N)cc2OC)cc1` [GW632580X], the inhibition result in data set [1] was “tde”. Further, the result in data set [2], in data set [4] and in [6] was inactive. Besides, the inhibition of growth at 1 µM in data set [3] is 80%. Besides, the figures for the Activity in [5], in data set [7] and in data set [9] were 3369 /cm2, 2728 /cm2 and 148 /cm2, respectively. For the same compound, the results for the IC50 in data set [8] and in data set [11] were above 30 µM and above 24 µM, respectively. In [10], this compound displayed a peak concentration (Cmax) of 50 nM. Moreover, the inhibition in vivo at 20 mg/kg in data set [12] was 17%. The inhibition entry in data set [13] and in data set [19] was “Active” in each case. Also, the inhibition in vivo at 40 mg/kg in data set [14] is 20%; in data set [16], -28%. Besides, the inhibition in vivo at 80 mg/kg in data set [15] stood at 45%. For the same compound, the bone resorption (%) at 10 µM in data set [17] was determined as 1.2%. Besides, in data set [18], the “growth inhibition (GI)” value was “Active”. For the same compound, the bone resorption (%) at 1 µM in data set [20] is 3.3%.
